Molecules are shown by their SMILES. In brackets after ≈: the same amount, converted by molar mass. Activity calls are given as the source filed them. The rule behind the calls is not given here.

From ChEMBL document CHEMBL4043282, “Discovery of the First Potent, Selective, and Orally Bioavailable Signal Peptide Peptidase-Like 2a (SPPL2a) Inhibitor Displaying Pronounced Immunomodulatory Effects In Vivo” (J Med Chem, 2018) come the findings set out here.

Data set [1] addresses T1, Signal peptide peptidase-like 2A (Homo sapiens, UniProt Q8TCT8).
T1 sequence (Q8TCT8 whole entry): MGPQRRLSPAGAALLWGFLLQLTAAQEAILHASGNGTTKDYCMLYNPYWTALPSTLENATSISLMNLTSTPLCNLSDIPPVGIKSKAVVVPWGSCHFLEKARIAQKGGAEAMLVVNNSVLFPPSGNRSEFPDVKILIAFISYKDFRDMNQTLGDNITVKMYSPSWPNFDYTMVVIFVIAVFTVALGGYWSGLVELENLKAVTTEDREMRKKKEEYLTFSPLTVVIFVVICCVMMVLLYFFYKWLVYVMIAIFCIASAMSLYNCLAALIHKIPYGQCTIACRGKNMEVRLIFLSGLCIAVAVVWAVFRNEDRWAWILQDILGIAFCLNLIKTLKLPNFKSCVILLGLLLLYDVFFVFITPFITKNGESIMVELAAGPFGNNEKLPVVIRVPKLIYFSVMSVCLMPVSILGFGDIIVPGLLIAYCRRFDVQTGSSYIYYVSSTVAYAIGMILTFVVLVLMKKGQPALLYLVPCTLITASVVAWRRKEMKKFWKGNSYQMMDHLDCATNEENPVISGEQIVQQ
The data set is described as follows: Inhibition of human SPPL2a expressed in HEK293 cells using GAL4-VP16 fusedTNFalpha (1 to 76)-NTF as substrate after 24 hrs by Bright-Glo luciferase reporter gene assay. The data set is classed as cell-based. The procedure, abridged: (§1)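 HEK293 cells transiently transfected with human SPPL2a, VP16-TNFα(aa1-76)-NTF substrate and Gal4-luciferase reporter (SPPL2a), or human Notch1-VP16-Gal4 plus Gal4-luciferase reporter relying on endogenous γ-secretase.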
A general note: In a reporter assay the amount or activity of a reporter protein is the signal.

Data set [2] is described as follows: Selectivity ratio of IC50 for human gamma-secretase expressed in HEK293 cells to IC50 for human SPPL2a expressed in HEK293 cells. The procedure, abridged:
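HEK293 transiently transfected: SPPL2a arm with human SPPL2a, VP16-TNFα(aa1-76)-NTF and Gal4-luciferase; γ-secretase arm with human Notch1-VP16-Gal4 plus reporter (endogenous γ-secretase). Compound added 3 h after plating, 10 μM–0.3 nM final, triplicate, 24 h at 37 °C; luminescence read. IC50 from concentration vs normalised luminescence; ratio of the two IC50s.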

Data set [3] can be described thus: Inhibition of human gamma-secretase expressed in HEK293 cells using Notch1-VP16-Gal4 as substrate after 24 hrs by Bright-Glo luciferase reporter gene assay. The data set is classed as cell-based. The conditions noted are these: HEK293, 24 h. In a few lines:
as §1

A short description of data set [4]: Octanol-buffer partition coefficient, log P of the compound by LC/MS/MS based shake flask method. Format: physicochemical.
A short description of data set [5]: Oral bioavailability in Sprague-Dawley rat at 1 mg/kg by LC/MS/MS analysis. The conditions noted are these: in vivo. The data set is classed as ADME, organism-based.
Data set [6] has as its target T2, Signal peptide peptidase-like 2A (Mus musculus, UniProt Q9JJF9).
T2 sequence (Q9JJF9 whole entry): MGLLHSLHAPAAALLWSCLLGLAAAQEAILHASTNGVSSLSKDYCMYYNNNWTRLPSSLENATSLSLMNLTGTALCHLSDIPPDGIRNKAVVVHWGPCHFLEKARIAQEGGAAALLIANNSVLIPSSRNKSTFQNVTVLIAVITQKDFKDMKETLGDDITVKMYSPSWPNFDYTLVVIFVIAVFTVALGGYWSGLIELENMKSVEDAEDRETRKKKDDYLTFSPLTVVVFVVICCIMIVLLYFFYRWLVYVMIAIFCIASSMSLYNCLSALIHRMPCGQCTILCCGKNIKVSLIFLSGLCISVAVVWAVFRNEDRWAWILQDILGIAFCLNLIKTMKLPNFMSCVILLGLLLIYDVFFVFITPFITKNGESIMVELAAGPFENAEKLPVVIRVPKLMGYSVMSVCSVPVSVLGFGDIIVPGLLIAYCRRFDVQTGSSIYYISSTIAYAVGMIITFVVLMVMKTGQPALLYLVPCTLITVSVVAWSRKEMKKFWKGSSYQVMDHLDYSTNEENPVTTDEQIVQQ
The data set is described as follows: Inhibition of mouse SPPL2a in A20 cells assessed as CD74/p8 accumulation by flow cytometry. The data set is classed as cell-based.

Data set [7] relates to Rattus norvegicus. Description: Dose normalized AUC in Sprague-Dawley rat at 3 mg/kg, po by LC/MS/MS analysis. The data set is classed as ADME, organism-based. The conditions noted are these: in vivo. The procedure, abridged:
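Female Sprague−Dawley rats catheterized (femoral artery/vein); cassette oral dosing 3 mg/kg per compound as aqueous Tween 80/CMC-Na suspension (0.5/0.5/99), 48 h after iv dose; arterial blood sampled over time into EDTA tubes; LC-MS/MS with QC acceptance 70−130%; noncompartmental PK.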

The nature of data set [8]: Clearance in Sprague-Dawley rat at 1 mg/kg, iv by LC/MS/MS analysis. The data set is classed as ADME, organism-based. The conditions noted are these: in vivo. The procedure, abridged: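 Female Sprague−Dawley rats with femoral artery and vein catheters implanted 96−120 h beforehand; cassette dosing iv 1 mg/kg per compound in NMP/PEG200 (30:70); arterial blood into EDTA tubes at several times, frozen; LC-MS/MS vs standard curve with QCs within 70−130%; noncompartmental analysis.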

Data set [9] concerns the target T2, Signal peptide peptidase-like 2A. The data set is described as follows: Inhibition of SPPL2a in mouse whole blood assessed as increase in CD74/p8 accumulation after 5.5 hrs by Western bot method. In a few lines: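 Mouse whole blood (200 μL) with compound from 20× stock, 0.5% DMSO final, 5.5 h at 37 °C, 5% CO2 with rotation. RBC lysis, washes, lysis in Tris pH 6.8/Triton/deoxycholate buffer; Western blot with rat anti-mouse CD74 (In-1); p8 band intensity normalized to CD74 full-length/β-actin for dose response.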

The nature of data set [10]: Equilibrium solubility of the compound at pH 6.8 after 24 hrs by saturation shake flask based UV-HPLC method. The conditions noted are these: buffer. Format: physicochemical.
The nature of data set [11]: Clearance in Balb/c mouse at 5 mg/kg, iv by LC/MS/MS analysis. The conditions noted are these: in vivo. Format: ADME, organism-based.
For data set [12], the system named is Mus musculus. Description: In vivo inhibition of SPPL2a in mouse assessed as increase in CD74/p8 accumulation in splenocytes at 100 mg/kg, po administered as single dose measured after 4 hrs by Western blot method. The data set is classed as functional, organism-based. On the technique in general: A western blot detects proteins with antibodies after separation by electrophoresis.

Data set [13] has as its system Mus musculus. Description: In vivo inhibition of SPPL2a in mouse assessed as increase in CD74/p8 accumulation in splenocytes at 10 to 100 mg/kg, po administered as single dose measured after 4 hrs by Western blot method. Format: functional, organism-based.
Data set [14] deals with Mus musculus. The data set is described as follows: In vivo inhibition of mouse gamma-secretase assessed as effect on Hes1 mRNA level in jejunum at 100 mg/kg, po administered as single dose by RT-PCR method. The data set is classed as organism-based. In a few lines:
(§2)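 Thymus and jejunum excised into RNALater, 4 °C overnight, washed, frozen at −80 °C; total RNA from 10 mg tissue by MagNA Pure LC; Hes1 measured by TaqMan real-time PCR; significance by two-tailed heteroscedastic Student's t-test.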

Data set [15] relates to Mus musculus. Description: In vivo inhibition of mouse gamma-secretase assessed as effect on Hes1 mRNA level in thymus at 100 mg/kg, po administered as single dose by RT-PCR method. Format: organism-based. In a few lines:
as §2

Data set [16] deals with Rattus norvegicus. Description: Dose normalized AUC in Wistar rat at 10 mg/kg, po bid by LC/MS/MS analysis. The data set is classed as ADME, organism-based. The conditions noted are these: in vivo.
Data set [17] can be described thus: Inhibition of human SPP expressed in human U2OS cells using EGFP-labeled EnvSigSeq-SEAP as substrate after 24 hrs by Hoechst staining based high content imaging assay. Format: cell-based. The procedure, abridged:
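Stable U-2 OS lines expressing human SPPL2a, SPPL2b or SPP constitutively (mouse SPPL2a line analogous, mouse TNFα(aa1-77)-NTF-EGFP-NLS) with doxycycline-inducible EGFP substrate. 3000 cells/well, 3−4 h, then 11-point inhibitor 100 μM to 1 nM, 0.9% DMSO, 5 μg/mL doxycycline, 24 h 37 °C. PFA fixed, Hoechst nuclei; nuclear minus cytoplasmic EGFP intensity; inhibition vs 0.5 μM reference and DMSO; IC50 by nonlinear regression.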

By IC50 is commonly meant the concentration that gives 50% inhibition. Consider `CC(C)C[C@H](NC(=O)OCc1ccccc1)C(=O)N[C@@H](CC(C)C)C(=O)NCC(=O)CNC(=O)[C@H](CC(C)C)NC(=O)[C@H](CC(C)C)NC(=O)OCc1ccccc1`, for which the figures for the IC50 in data set [1] and in data set [3] were 0.006 µM and more than 10 µM, respectively. Moreover, the “Ratio IC50” value in [2] is on record as more than 1666.
One may read the logP as a log measure of how a compound divides between an organic and an aqueous phase. Low values mean a more hydrophilic compound, high ones a more lipophilic compound. Take `Cc1ncc(F)cc1NC(=O)C[C@@H](C)C(=O)N[C@@H]1C(=O)N2CCCN2C(=O)c2ccccc21`: the logP in data set [4] worked out at 0.9. This molecule also came in with an IC50 in data set [3] of more than 10 µM.
Regarding `C[C@H](CC(=O)Nc1ccccc1C(F)(F)F)C(=O)N[C@@H]1C(=O)N2CCCN2Cc2ccccc21`, the results for the IC50 in [1] and in [3] were 2.85 µM and more than 10 µM, respectively. Besides, the “Ratio IC50” value in data set [2] is given as more than 3.
What is called bioavailability is dose-corrected exposure relative to a reference, in per cent. The low end stands for little systemic uptake, the high end for much systemic uptake. For orientation: clearance means the volume of plasma or blood freed of the substance per unit of time. Lower therefore signals a low capacity for elimination. The term solubility (thermodynamic) denotes the concentration in solution at equilibrium with solid. `Cc1ncc(F)cc1NC(=O)C[C@@H](C)C(=O)N[C@@H]1C(=O)N2CCCN2Cc2ccccc21` displayed a bioavailability in data set [5] of 100%. The IC50 in [1] turned out to be 0.044 µM; in [6] it was 0.097 µM; in data set [3] it was 8.2 µM; in data set [9], 0.05 µM. The molecule further returned a logP in data set [4] of 1.7. The molecule further had an AUC/dose in the data set with Rattus norvegicus [7] of 157 nM·h. Also, the clearance in data set [8] stood at 34 mL/min/kg; in [11], 32 mL/min/kg. Further, the solubility (thermodynamic) at 24 h in data set [10] was more than 1000 µM.
As to `C[C@H](CC(=O)Nc1cc(F)cc(F)c1)C(=O)N[C@@H]1C(=O)N2CCCN2Cc2ccccc21`, the figures for the IC50 in data set [1] and in [3] were 0.005 µM and 0.017 µM, respectively. Besides, in data set [2], the “Ratio IC50” value came to 3.
As to `Cc1ccc(NC(=O)C[C@@H](C)C(=O)N[C@@H]2C(=O)N3CCCN3Cc3ccccc32)cc1`, the IC50 in [3] worked out at 0.027 µM.
Regarding `Cc1cccc(NC(=O)C[C@@H](C)C(=O)N[C@@H]2C(=O)N3CCCN3Cc3ccccc32)c1`, the IC50 amounted to 0.07 µM in data set [1] and 0.61 µM in data set [3]. In addition, the “Ratio IC50” value in [2] came to 9.
With `Cc1ncccc1NC(=O)C[C@@H](C)C(=O)N[C@@H]1C(=O)N2CCCN2Cc2ccccc21`, the IC50 in data set [1] was 1.02 µM; in data set [3], more than 10 µM. Also, the thermodynamic solubility at 24 h in data set [10] is more than 1000 µM.
On to `C[C@H](NC(=O)[C@@H](O)c1cc(F)cc(F)c1)C(=O)N[C@@H]1C(=O)N(C)c2ccccc2-c2ccccc21`, for which the result in the data set on Mus musculus [12] and with Mus musculus [13] was Active. Moreover, the IC50 in data set [1] is 0.01 µM; in data set [3], less than 0.0003 µM; in [17], 0.05 µM. Also, in data set [2], the “Ratio IC50” value is recorded as less than 1. Besides, the Activity entry in the data set on Mus musculus [14] and in the data set with Mus musculus [15] was “Toxic” in each case. The molecule further gave an AUC/dose in the data set with Rattus norvegicus [16] of 63 nM·h.
`Cc1ncc(F)cc1NC(=O)C[C@H](C(=O)N[C@@H]1C(=O)N2CCCN2C(=O)c2ccccc21)C1CC1` came in with a logP in data set [4] of 1.6. Moreover, the results for the IC50 in [6] and in [3] were 0.496 µM and more than 10 µM, respectively.
In the case of `Cc1ncc(F)cc1NC(=O)C[C@@H](C)C(=O)N[C@@H]1C(=O)N2CCCN2Cc2c(F)cccc21`, the bioavailability in data set [5] came to 54%. Further, the IC50 in data set [1] came to 0.076 µM; in data set [6], 0.121 µM; in data set [3] it was 7.8 µM. The logP in data set [4] came out at 2.1. Further, the AUC/dose with Rattus norvegicus [7] was determined as 1522 nM·h. For the same molecule, in data set [8], the clearance was 15 mL/min/kg. This molecule also had a solubility (thermodynamic) at 24 h in data set [10] of 257 µM (≈ 118 µg/mL).
